According to ChEMBL document CHEMBL1165943, “Design and synthesis of new anticancer pyrimidines with multiple-kinase inhibitory effect” (Bioorg Med Chem, 2010):

What was measured:
Assay type in all cases: functional
TK-10 = experiment: Cytotoxicity against human TK10 cells assessed as cell growth at 10 uM; settings: Homo sapiens, TK-10; read-out: Activity
Method in brief: (§1)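 Single-dose screen at 10 μM across the 60-cell-line panel. Cells grown in RPMI 1640 with 5% FBS and 2 mM L-glutamine, seeded at 5,000–40,000 cells/well according to doubling time, and treated 24 h later. Exposure lasted 48 h at 37 °C, 5% CO₂. Adherent cells were fixed with cold TCA, suspension cells were fixed settled, and both were stained with SRB and read at 515 nm. Growth % was recorded, with inhibition % = 100 − growth %.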

[1] = Growth inhibition of human NCI60 cells at 10 uM after 48 hrs by sulforhodamine B assay relative to control; settings: Homo sapiens, NCI60, 48 h; read-out: GI
Method in brief: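 Single 10 µM dose across the 60-line panel for 48 h, with the same culture, TCA fixation and SRB 515 nm read-out. Inhibition % = 100 − growth %, given as the mean over the 60 cell lines.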

SF-268 = experiment: Cytotoxicity against human SF268 cells assessed as cell growth at 10 uM; settings: Homo sapiens, SF-268; read-out: Activity; method in brief: as §1
NCI-H226 = experiment: Cytotoxicity against human NCI-H226 cells assessed as cell growth at 10 uM; settings: Homo sapiens, NCI-H226; read-out: Activity; method in brief: as §1
OVCAR-3 = experiment: Cytotoxicity against human OVCAR-3 cells assessed as cell growth at 10 uM; settings: Homo sapiens, OVCAR-3; read-out: Activity; method in brief: as §1
MDA-MB-231 = experiment: Cytotoxicity against human MDA-MB-231 cells assessed as cell growth at 10 uM; settings: Homo sapiens, MDA-MB-231; read-out: Activity; method in brief: as §1
COLO 205 = experiment: Cytotoxicity against human COLO205 cells assessed as cell growth at 10 uM; settings: Homo sapiens, COLO 205; read-out: Activity
Method in brief: (§2)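 Single-concentration screen at 10 μM across the 60-cell-line panel (nine tissue types); growth percentage recorded per cell line, with inhibition taken as 100 minus growth percentage.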

IGROV-1 = experiment: Cytotoxicity against human IGROV1 cells assessed as cell growth at 10 uM; settings: Homo sapiens, IGROV-1; read-out: Activity; method in brief: as §1
HCT-15 = experiment: Cytotoxicity against human HCT15 cells assessed as cell growth at 10 uM; settings: Homo sapiens, HCT-15; read-out: Activity; method in brief: as §2
A498 = experiment: Cytotoxicity against human A498 cells assessed as cell growth at 10 uM; settings: Homo sapiens, A498; read-out: Activity; method in brief: as §2
SW-620 = experiment: Cytotoxicity against human SW620 cells assessed as cell growth at 10 uM; settings: Homo sapiens, SW-620; read-out: Activity; method in brief: as §1
UO-31 = experiment: Cytotoxicity against human UO31 cells assessed as cell growth at 10 uM; settings: Homo sapiens, UO-31; read-out: Activity; method in brief: as §1
HCC 2998 = experiment: Cytotoxicity against human HCC2998 cells assessed as cell growth at 10 uM; settings: Homo sapiens, HCC 2998; read-out: Activity; method in brief: as §2
NCI/ADR-RES = experiment: Cytotoxicity against human NCI/ADR-RES cells assessed as cell growth at 10 uM; settings: Homo sapiens, NCI/ADR-RES; read-out: Activity; method in brief: as §1
T47D = experiment: Cytotoxicity against human T47D cells assessed as cell growth at 10 uM; settings: Homo sapiens, T47D; read-out: Activity; method in brief: as §1
BT-549 = experiment: Cytotoxicity against human BT549 cells assessed as cell growth at 10 uM; settings: Homo sapiens, BT-549; read-out: Activity; method in brief: as §2
786-0 = experiment: Cytotoxicity against human 786-0 cells assessed as cell growth at 10 uM; settings: Homo sapiens, 786-0; read-out: Activity; method in brief: as §2
OVCAR-5 = experiment: Cytotoxicity against human OVCAR5 cells assessed as cell growth at 10 uM; settings: Homo sapiens, OVCAR-5; read-out: Activity; method in brief: as §1
OVCAR-4 = experiment: Cytotoxicity against human OVCAR4 cells assessed as cell growth at 10 uM; settings: Homo sapiens, OVCAR-4; read-out: Activity; method in brief: as §1
UACC-257 = experiment: Cytotoxicity against human UACC257 cells assessed as cell growth at 10 uM; settings: Homo sapiens, UACC-257; read-out: Activity; method in brief: as §1
K562 = experiment: Cytotoxicity against human K562 cells assessed as cell growth at 10 uM; settings: Homo sapiens, K562; read-out: Activity; method in brief: as §1
PC-3 = experiment: Cytotoxicity against human PC3 cells assessed as cell growth at 10 uM; settings: Homo sapiens, PC-3; read-out: Activity; method in brief: as §1
HCT-116 = experiment: Cytotoxicity against human HCT116 cells assessed as cell growth at 10 uM; settings: Homo sapiens, HCT-116; read-out: Activity; method in brief: as §2
SK-MEL-2 = experiment: Cytotoxicity against human SK-MEL-2 cells assessed as cell growth at 10 uM; settings: Homo sapiens, SK-MEL-2; read-out: Activity; method in brief: as §1
HT-29 = experiment: Cytotoxicity against human HT-29 cells assessed as cell growth at 10 uM; settings: Homo sapiens, HT-29; read-out: Activity; method in brief: as §2
NCI-H460 = experiment: Cytotoxicity against human NCI-H460 cells assessed as cell growth at 10 uM; settings: Homo sapiens, NCI-H460; read-out: Activity; method in brief: as §1
MCF7 = experiment: Cytotoxicity against human MCF7 cells assessed as cell growth at 10 uM; settings: Homo sapiens, MCF7; read-out: Activity; method in brief: as §1
Malme-3M = experiment: Cytotoxicity against human MALME-3M cells assessed as cell growth at 10 uM; settings: Homo sapiens, Malme-3M; read-out: Activity; method in brief: as §1
HOP-62 = experiment: Cytotoxicity against human HOP62 cells assessed as cell growth at 10 uM; settings: Homo sapiens, HOP-62; read-out: Activity; method in brief: as §2
KM12 = experiment: Cytotoxicity against human KM12 cells assessed as cell growth at 10 uM; settings: Homo sapiens, KM12; read-out: Activity; method in brief: as §1
MDA-MB-468 = experiment: Cytotoxicity against human MDA-MB-468 cells assessed as cell growth at 10 uM; settings: Homo sapiens, MDA-MB-468; read-out: Activity; method in brief: as §1
OVCAR-8 = experiment: Cytotoxicity against human OVCAR8 cells assessed as cell growth at 10 uM; settings: Homo sapiens, OVCAR-8; read-out: Activity; method in brief: as §1
UACC-62 = experiment: Cytotoxicity against human UACC62 cells assessed as cell growth at 10 uM; settings: Homo sapiens, UACC-62; read-out: Activity; method in brief: as §1
SK-MEL-5 = experiment: Cytotoxicity against human SK-MEL-5 cells assessed as cell growth at 10 uM; settings: Homo sapiens, SK-MEL-5; read-out: Activity; method in brief: as §1
NCI-H322M = experiment: Cytotoxicity against human NCI-H322M cells assessed as cell growth at 10 uM; settings: Homo sapiens, NCI-H322M; read-out: Activity; method in brief: as §1
SK-OV-3 = experiment: Cytotoxicity against human SKOV3 cells assessed as cell growth at 10 uM; settings: Homo sapiens, SK-OV-3; read-out: Activity; method in brief: as §1
EKVX = experiment: Cytotoxicity against human EKVX cells assessed as cell growth at 10 uM; settings: Homo sapiens, EKVX; read-out: Activity; method in brief: as §2
NCI-H23 = experiment: Cytotoxicity against human NCI-H23 cells assessed as cell growth at 10 uM; settings: Homo sapiens, NCI-H23; read-out: Activity; method in brief: as §1

| Structure (SMILES) | growth at 10 µM (TK-10) | inhibition of growth at 10 µM [1] | growth at 10 µM (SF-268) | growth at 10 µM (NCI-H226) | growth at 10 µM (OVCAR-3) | growth at 10 µM (MDA-MB-231) | growth at 10 µM (COLO 205) | growth at 10 µM (IGROV-1) | growth at 10 µM (HCT-15) | growth at 10 µM (A498) | growth at 10 µM (SW-620) | growth at 10 µM (UO-31) | growth at 10 µM (HCC 2998) | growth at 10 µM (NCI/ADR-RES) | growth at 10 µM (T47D) | growth at 10 µM (BT-549) | growth at 10 µM (786-0) | growth at 10 µM (OVCAR-5) | growth at 10 µM (OVCAR-4) | growth at 10 µM (UACC-257) | further results |
| --- | --- | --- | --- | --- | --- | --- | --- | --- | --- | --- | --- | --- | --- | --- | --- | --- | --- | --- | --- | --- | --- |
| CC(=O)Nc1cccc(-c2ccc(-c3ccnc(NC(=O)Nc4cc(C(F)(F)F)cc(C(F)(F)F)c4)n3)cn2)c1.Cl | 76% | 50.9% | 83.6% | 59.8% | 67.8% | 65.5% | 53.5% | 76% | 60.3% | 59% | 85.2% | 54.7% | 70.7% | 45.5% | -11.3% | 47.3% | 69.8% | 93.5% | 7.08% | 50.5% | growth at 10 µM (K562): 34.8%; growth at 10 µM (PC-3): 56.2%; growth at 10 µM (HCT-116): 50.5%; growth at 10 µM (SK-MEL-2): 62.1%; growth at 10 µM (HT-29): 9.2%; growth at 10 µM (NCI-H460): 34.5%; growth at 10 µM (MCF7): 7.95%; growth at 10 µM (Malme-3M): 52.3%; growth at 10 µM (HOP-62): -3.2%; growth at 10 µM (KM12): 72.7%; growth at 10 µM (MDA-MB-468): -30.3%; growth at 10 µM (OVCAR-8): 27.9%; growth at 10 µM (UACC-62): 46.6%; growth at 10 µM (SK-MEL-5): -25.5%; growth at 10 µM (NCI-H322M): 41.8%; growth at 10 µM (SK-OV-3): 83.1%; growth at 10 µM (EKVX): 69.2%; growth at 10 µM (NCI-H23): -6.37% |
| CC(=O)c1ccc(-c2ccc(-c3ccnc(Nc4cc(C(F)(F)F)cc(C(F)(F)F)c4)n3)cn2)cc1 | 106% | -2.21% | 106% | 100% | 119% | 98.2% | 110% | 99.7% | 110% | 97.4% | 109% | 79.3% | 104% | 103% | 91.6% | 99.8% | 105% | 109% | 94.6% | 102% | growth at 10 µM (K562): 98.5%; growth at 10 µM (PC-3): 89.8%; growth at 10 µM (HCT-116): 92.9%; growth at 10 µM (SK-MEL-2): 104%; growth at 10 µM (HT-29): 105%; growth at 10 µM (NCI-H460): 106%; growth at 10 µM (MCF7): 90.8%; growth at 10 µM (Malme-3M): 124%; growth at 10 µM (HOP-62): 112%; growth at 10 µM (KM12): 114%; growth at 10 µM (MDA-MB-468): 106%; growth at 10 µM (OVCAR-8): 96.7%; growth at 10 µM (UACC-62): 104%; growth at 10 µM (SK-MEL-5): 101%; growth at 10 µM (NCI-H322M): 103%; growth at 10 µM (SK-OV-3): 93.5%; growth at 10 µM (EKVX): 113%; growth at 10 µM (NCI-H23): 96.5% |
| FC(F)(F)c1cc(Nc2nccc(-c3cccnc3)n2)cc(C(F)(F)F)c1 | 106% | -0.32% | 99.5% | 99.6% | 119% | 91.3% | 119% | 101% | 92.7% | 103% | 109% | 101% | 118% | 94.7% | 83.9% | 107% | 97.1% | 97% | 121% | 111% | growth at 10 µM (K562): 89.6%; growth at 10 µM (PC-3): 105%; growth at 10 µM (HCT-116): 91.1%; growth at 10 µM (SK-MEL-2): 98.2%; growth at 10 µM (HT-29): 92.1%; growth at 10 µM (NCI-H460): 103%; growth at 10 µM (MCF7): 96%; growth at 10 µM (Malme-3M): 103%; growth at 10 µM (HOP-62): 104%; growth at 10 µM (KM12): 103%; growth at 10 µM (MDA-MB-468): 98.4%; growth at 10 µM (OVCAR-8): 102%; growth at 10 µM (UACC-62): 102%; growth at 10 µM (SK-MEL-5): 101%; growth at 10 µM (NCI-H322M): 97.5%; growth at 10 µM (SK-OV-3): 106%; growth at 10 µM (EKVX): 102%; growth at 10 µM (NCI-H23): 97.9% |
